Source: ChEMBL document CHEMBL1138254, “Stereoselective synthesis and cytotoxicity of a cancer chemopreventive naphthoquinone from Tabebuia avellanedae” (Bioorg Med Chem Lett, 2007)

Legend:
PC-3 = assay: Cytotoxicity against human PC3 cells assessed as cell viability by tryptan blue staining method; format: functional, cell-based
Summary of the method: (§1)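 Human cancer lines PC-3 (prostate), A549 (lung) and MCF-7 (breast) were treated with compound. Viability was assessed by Trypan blue staining, and EC50 is reported in µM.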

A549 = assay: Cytotoxicity against human A549 cells assessed as cell viability by tryptan blue staining method; format: functional, cell-based; summary of the method: as §1
MCF7 = assay: Cytotoxicity against human MCF7 cells assessed as cell viability by tryptan blue staining method; format: functional, cell-based; summary of the method: as §1
[1] = Cytotoxicity against human Fb cells assessed as cell viability by tryptan blue staining method; format: cell-based
Summary of the method: (§2)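 Human normal cell lines were treated with compound: Fb (skin), Hc (liver), MPC-5 (lung) and IE (colon). Viability was assessed by Trypan blue staining, and EC50 is reported in µM.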

[2] = Cytotoxicity against human Hc cells assessed as cell viability by tryptan blue staining method; format: cell-based; summary of the method: as §2
[3] = Cytotoxicity against human MPC5 cells assessed as cell viability by tryptan blue staining method; format: cell-based; conditions: MPC-5; summary of the method: as §2
[4] = Cytotoxicity against human IE cells assessed as cell viability by tryptan blue staining method; format: cell-based; summary of the method: as §2
Human gammaherpesvirus 4 [5] = assay: Inhibition of TPA-induced EBV-EA activation in Raji cells at 1000 mol ratio/TPA relative to control; format: functional
Summary of the method: (§3)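 TPA-induced EBV-EA activation in Raji cells, with TPA at 32 pmol and test agent at 1000, 500, 100 and 10 mol ratio/TPA. EA-positive cells are expressed relative to the positive control (TPA alone, 100%). An IC50 in µM is derived from the dose series. Curcumin served as the positive control substance.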

Human gammaherpesvirus 4 [6] = assay: Inhibition of TPA-induced EBV-EA activation in Raji cells at 500 mol ratio/TPA relative to control; format: functional; summary of the method: as §3
Human gammaherpesvirus 4 [7] = assay: Inhibition of TPA-induced EBV-EA activation in Raji cells at 100 mol ratio/TPA relative to control; format: functional; summary of the method: as §3
Human gammaherpesvirus 4 [8] = assay: Inhibition of TPA-induced EBV-EA activation in Raji cells at 10 mol ratio/TPA relative to control; format: functional; summary of the method: as §3
Human gammaherpesvirus 4 [9] = assay: Inhibition of TPA-induced EBV-EA activation in Raji cells; format: functional, organism-based; conditions: human gammaherpesvirus 4, Raji; summary of the method: as §3
Raji [10] = assay: Cell viability in Raji cells at 1000 mol ratio/TPA by tryptan blue staining relative to control; format: functional, Homo sapiens
Summary of the method: (§4)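 Raji cells co-treated with test agent and 32 pmol TPA in the EBV-EA activation assay. Doses were 10, 100, 500 or 1000 mol ratio relative to TPA. Viability was scored by Trypan blue staining and given as percent of Raji cells viable.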

Raji [11] = assay: Cell viability in Raji cells at 500 mol ratio/TPA by tryptan blue staining relative to control; format: functional, Homo sapiens; summary of the method: as §4
Raji [12] = assay: Cell viability in Raji cells at 100 mol ratio/TPA by tryptan blue staining relative to control; format: functional, Homo sapiens; summary of the method: as §4
Raji [13] = assay: Cell viability in Raji cells at 10 mol ratio/TPA by tryptan blue staining relative to control; format: functional, Homo sapiens; summary of the method: as §4

Compound	EC50 (PC-3)	EC50 (A549)	EC50 (MCF7)	EC50 [1]	EC50 [2]	EC50 [3]	EC50 [4]	EBV-EA positive cells % (Human gammaherpesvirus 4 [5])	EBV-EA positive cells % (Human gammaherpesvirus 4 [6])	EBV-EA positive cells % (Human gammaherpesvirus 4 [7])	EBV-EA positive cells % (Human gammaherpesvirus 4 [8])	IC50 (Human gammaherpesvirus 4 [9])	Activity (Raji [10])	Activity (Raji [11])	Activity (Raji [12])	Activity (Raji [13])
C[C@@H](O)c1cc2c(o1)C(=O)c1cccc(O)c1C2=O	0.93 µM	3 µM	9.3 µM	39.7 µM	29.8 µM	65.9 µM	39.7 µM	0%	9.7%	24.7%	59.4%	38.9 µM	70%	>80%	>80%	>80%
COc1cc(/C=C/C(=O)CC(=O)/C=C/c2ccc(O)c(OC)c2)ccc1O [CURCUMIN]	–	–	–	–	–	–	–	–	–	–	–	345 µM	–	–	–	–
CC(C)=CCC1=C(O)C(=O)c2ccccc2C1=O [LAPACHOL]	–	–	–	–	–	–	–	8.9%	32.8%	65.2%	86.6%	311 µM	50%	60%	>80%	>80%
CC(O)c1cc2c(o1)C(=O)c1cccc(O)c1C2=O (centres undefined)	0.56 µM	3.24 µM	8.5 µM	45.4 µM	89.3 µM	89.3 µM	158 µM	0%	6.2%	20.7%	52.9%	34.9 µM	60%	70%	>80%	>80%
C[C@H](O)c1cc2c(o1)C(=O)c1cccc(O)c1C2=O	0.14 µM	0.96 µM	3.5 µM	11.1 µM	11.1 µM	29.7 µM	54.5 µM	0%	4.4%	16.9%	50%	33.2 µM	60%	60%	>80%	>80%
CC1(C)CCC2=C(O1)c1ccccc1C(=O)C2=O [LAPACHONE]	–	–	–	–	–	–	–	4.7%	21.7%	50.4%	73.1%	210 µM	50%	>80%	>80%	>80%
CO[C@@]12[C@H](COC(N)=O)C3=C(C(=O)C(C)=C(N)C3=O)N1C[C@@H]1N[C@@H]12 [MITOMYCIN]	0.14 µM	0.43 µM	0.96 µM	0.93 µM	1.46 µM	2.1 µM	1.46 µM	–	–	–	–	–	–	–	–	–
